Activity calls are given as the source filed them. No cut-off for these calls is given here. Some results are limits rather than exact numbers.

Format in all cases: cell-based
Data set [1] has as its system HEK293. Kind of data set: Cytotoxicity against human HEK293 cells transfected with human TLR7 assessed as reduction in cell viability at 0.5 to 20 uM incubated for 16 hrs by WST-1 assay. The note with it: hek293, 16 h. For orientation: Tetrazolium assays rely on reduction of a dye to a coloured formazan, in cell work by metabolically active cells.
In data set [2] the target is T1, Toll-like receptor 8 (Homo sapiens) (UniProt Q9NR97).
T1 sequence (whole entry): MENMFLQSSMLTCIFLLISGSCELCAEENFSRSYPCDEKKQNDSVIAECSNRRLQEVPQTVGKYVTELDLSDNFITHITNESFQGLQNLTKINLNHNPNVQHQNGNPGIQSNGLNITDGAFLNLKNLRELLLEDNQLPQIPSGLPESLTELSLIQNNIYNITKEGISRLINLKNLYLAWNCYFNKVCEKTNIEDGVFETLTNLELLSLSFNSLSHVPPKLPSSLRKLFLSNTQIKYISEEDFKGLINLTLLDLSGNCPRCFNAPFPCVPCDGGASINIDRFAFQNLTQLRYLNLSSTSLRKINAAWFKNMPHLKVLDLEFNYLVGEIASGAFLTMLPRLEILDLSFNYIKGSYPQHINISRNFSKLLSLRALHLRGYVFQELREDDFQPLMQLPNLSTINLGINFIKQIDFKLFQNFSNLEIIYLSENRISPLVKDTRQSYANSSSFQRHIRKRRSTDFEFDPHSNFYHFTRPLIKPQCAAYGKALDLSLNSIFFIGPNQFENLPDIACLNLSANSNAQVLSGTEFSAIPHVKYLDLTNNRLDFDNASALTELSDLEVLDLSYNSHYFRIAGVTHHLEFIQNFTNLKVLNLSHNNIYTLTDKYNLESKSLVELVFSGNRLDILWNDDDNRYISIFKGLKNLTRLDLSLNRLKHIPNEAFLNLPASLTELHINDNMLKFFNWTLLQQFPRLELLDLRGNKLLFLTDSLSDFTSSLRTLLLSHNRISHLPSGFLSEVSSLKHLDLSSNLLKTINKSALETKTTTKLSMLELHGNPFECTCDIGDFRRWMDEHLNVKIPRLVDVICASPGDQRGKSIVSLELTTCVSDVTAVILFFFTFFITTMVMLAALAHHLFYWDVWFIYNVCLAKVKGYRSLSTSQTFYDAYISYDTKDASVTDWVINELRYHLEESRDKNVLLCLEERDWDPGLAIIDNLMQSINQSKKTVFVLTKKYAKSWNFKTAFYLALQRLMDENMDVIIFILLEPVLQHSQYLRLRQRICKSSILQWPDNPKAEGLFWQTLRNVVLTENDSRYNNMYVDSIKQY
In words: Inhibition of human TLR8 expressed in HEK293 cells assessed as reduction in R848-induced NFkappaB production at 5 to 20 uM incubated for 16 hrs by quanti-blue SEAP assay. The method, boiled down:
(§1)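 Selectivity panel in stably transfected HEK 293-Blue cells, each overexpressing one human TLR with an inducible SEAP reporter. Agonists: Pam3CSK4 (TLR1/2), Pam2CSK4 (TLR2/6), poly(I:C) (TLR3), LPS (TLR4), R848 (TLR7/8), ODN 2006 (TLR9). Cells were exposed to compound for 16 h. Activity = (raw − untreated)/(ligand + solvent − untreated), with ligand + solvent set as 100%.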

Another data set has as its system THP-1. Kind of data set: Cytotoxicity against human THP1 cells transfected with human TLR7/8 assessed as reduction in cell viability at 0.5 to 20 uM incubated for 16 hrs by WST-1 assay. Particulars: thp-1, 16 h.
The subject of data set [3] is HEK293. Kind of data set: Cytotoxicity against human HEK293 cells transfected with human TLR8 assessed as reduction in cell viability at 100 uM incubated for 16 hrs by WST-1 assay. The note with it: hek293, 16 h.
A further data set has as its system RAW264.7. Kind of data set: Cytotoxicity against mouse RAW264.7 cells assessed as reduction in cell viability at 0.5 to 20 uM incubated for 16 hrs by WST-1 assay. The note with it: raw264.7, 16 h.
In data set [4] the target is T2, Toll-like receptor 7 (Homo sapiens) (UniProt Q9NYK1).
T2 sequence (whole entry): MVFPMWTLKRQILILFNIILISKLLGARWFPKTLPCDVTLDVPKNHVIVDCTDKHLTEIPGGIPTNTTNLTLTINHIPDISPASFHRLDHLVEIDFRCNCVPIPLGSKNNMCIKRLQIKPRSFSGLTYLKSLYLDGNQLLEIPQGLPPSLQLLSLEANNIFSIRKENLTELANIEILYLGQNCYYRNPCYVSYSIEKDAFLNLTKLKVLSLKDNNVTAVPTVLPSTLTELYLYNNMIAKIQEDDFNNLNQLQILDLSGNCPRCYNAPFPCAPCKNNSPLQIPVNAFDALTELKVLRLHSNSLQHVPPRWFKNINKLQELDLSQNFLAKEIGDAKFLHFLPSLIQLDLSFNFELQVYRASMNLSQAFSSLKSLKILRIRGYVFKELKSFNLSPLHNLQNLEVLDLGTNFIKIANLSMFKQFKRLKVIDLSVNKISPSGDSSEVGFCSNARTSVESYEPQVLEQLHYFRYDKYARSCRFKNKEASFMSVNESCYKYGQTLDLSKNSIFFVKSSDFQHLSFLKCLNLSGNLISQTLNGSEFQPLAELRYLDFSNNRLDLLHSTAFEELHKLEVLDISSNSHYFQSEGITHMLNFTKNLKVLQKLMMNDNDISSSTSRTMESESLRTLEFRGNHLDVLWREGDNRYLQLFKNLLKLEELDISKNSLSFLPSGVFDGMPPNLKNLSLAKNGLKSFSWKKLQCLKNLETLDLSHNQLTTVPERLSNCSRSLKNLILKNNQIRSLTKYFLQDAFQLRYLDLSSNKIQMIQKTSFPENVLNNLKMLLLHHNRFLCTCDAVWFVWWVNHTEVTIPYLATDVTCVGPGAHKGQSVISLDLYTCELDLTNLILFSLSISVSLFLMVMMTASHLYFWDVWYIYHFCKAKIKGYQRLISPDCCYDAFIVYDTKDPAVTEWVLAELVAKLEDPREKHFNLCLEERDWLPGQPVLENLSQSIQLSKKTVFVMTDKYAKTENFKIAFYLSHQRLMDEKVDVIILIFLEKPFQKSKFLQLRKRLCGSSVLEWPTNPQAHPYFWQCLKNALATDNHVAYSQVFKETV
In words: Inhibition of human TLR7 expressed in HEK293 cells assessed as reduction in resiquimod-induced NFkappaB production at 0.5 uM incubated for 16 hrs by quanti-blue SEAP assay. The method, boiled down: as §1

Another data set concerns the target T3, Toll-like receptor 7 (Homo sapiens, UniProt Q9NYK1).
T3 sequence (Q9NYK1 whole entry): T2 sequence (whole entry)
Kind of data set: Inhibition of human TLR7 expressed in HEK293 cells assessed as reduction in R848-induced NFkappaB production incubated for 16 hrs by quanti-blue SEAP assay. The method, boiled down:
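HEK 293-Blue cells stably expressing hTLR7 or hTLR8 with an inducible SEAP reporter were incubated 16 h with compound under 1 µg/mL R848 stimulation. SEAP was read at 620 nm. Data were normalized to the R848 control, and IC50 was taken from concentration-response curves. […] Mean ± s.d., n = 3 independent experiments.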

The subject of data set [5] is HEK293. In words: Cytotoxicity against human HEK293 cells transfected with human TLR7 assessed as reduction in cell viability at 100 uM incubated for 16 hrs by WST-1 assay. Particulars: hek293, 16 h.

The IC50 is the concentration that inhibits the measured activity by half. As to `O=C(Nc1ccc(Oc2cc(C(F)(F)F)cc(C(F)(F)F)c2)cc1)c1c(F)cccc1I`, the Activity entry with HEK293 [1] is given as “Non-Toxic”; in the data set on THP-1, “Non-Toxic”; in the data set with HEK293 [3], “Toxic”; in the data set with RAW264.7, “Non-Toxic”; with HEK293 [5], “Toxic”. Further, the inhibition entry in data set [2] is “Active”. The inhibition entry in data set [4] was “inactive”. Further, the IC50 on Toll-like receptor 7 was > 50 µM.

For the molecule `O=[N+]([O-])c1c(I)cccc1Oc1ccc(-c2nnco2)cc1`, the Activity result with HEK293 [1] is listed as “Non-Toxic”; in the data set on THP-1, “Non-Toxic”; in the data set with HEK293 [3] it was “Toxic”; with RAW264.7, “Non-Toxic”; in the data set on HEK293 [5], “Toxic”. The IC50 on Toll-like receptor 7 was > 20 µM.

As to `O=C(Nc1ccc(Oc2cncc(C(F)(F)F)c2)cc1)c1c(F)cccc1Cl`, the Activity result is given as “Non-Toxic” with HEK293 [1]; “Non-Toxic” in the data set on THP-1; “Toxic” with HEK293 [3]; “Non-Toxic” with RAW264.7; “Toxic” in the data set on HEK293 [5]. The inhibition result in data set [2] is “Active”. Besides, the inhibition result in data set [4] was “inactive”.

In the case of `O=C(Nc1ccc(Oc2cc(C(F)(F)F)cc(C(F)(F)F)c2)cc1)c1c(F)cccc1Cl`, on Toll-like receptor 7, the IC50 was 2.88 µM.

The record behind these values is ChEMBL document CHEMBL4354819, “Discovery of Novel Small Molecule Dual Inhibitors Targeting Toll-Like Receptors 7 and 8” (J Med Chem, 2019).
